Legend:
[1] = tested on: Rattus norvegicus; assay: Percent increase in liver weight in rats when administered perorally; format: functional
[2] = tested on: Rattus norvegicus; assay: Percent change in total cholesterol concentration in serum from hypercholesterolemic rats at dose 50 mg/kg (po); format: functional
[3] = tested on: Rattus norvegicus; assay: Percent change in high density lipoproteins cholesterol concentration in serum from hypercholesterolemic rats at dose 50 mg/kg (po); format: functional
How it was run: (§1)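 Rats were fed 1.5% cholesterol/0.5% cholic acid diet for 7 days, with compounds given by gavage over the last 4 days as a 0.5% Methocel suspension (0.5 mL/100 g). Rats were fasted overnight, killed on day 8 and bled under light CO₂ anesthesia. HDL was isolated by heparin-MnCl₂ precipitation (8000 rpm, 15 min, 4 °C). Total and HDL cholesterol were measured enzymatically-colorimetrically; % change vs control.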

[4] = tested on: Rattus norvegicus; assay: Percent change in total cholesterol concentration in serum from hypercholesterolemic rats at dose 45 mg/kg (po); format: functional
[5] = tested on: Rattus norvegicus; assay: Percent change in high density lipoproteins cholesterol concentration in serum from hypercholesterolemic rats at dose 45 mg/kg (po); format: functional; how it was run: as §1
[6] = tested on: Rattus norvegicus; assay: Compound was tested for its activity in diet-induced Hypercholesterolemic rats at dose 50 mg/kg after peroral administration carnitine acetyl transferase activity(per mg) of protein; format: functional; conditions: route oral
[7] = tested on: Rattus norvegicus; assay: Compound was tested for its activity in diet-induced Hypercholesterolemic rats at dose 50 mg/kg after peroral administration palmitoyl-CoA oxidation activity(per mg) of protein; format: functional; conditions: route oral
[8] = tested on: Rattus norvegicus; assay: Compound was tested for Hepatic peroxisomal proliferation effect in male rats treated for 7 days at dose 50 mg/kg protein; format: functional
[9] = tested on: Rattus norvegicus; assay: Compound was tested for Hepatic peroxisomal proliferation effect in male rats treated for 7 days at dose 50 mg/kg concentration of hepatic proteins(mg/g) in liver; format: functional, organism-based; design: dose 50 mg/kg
[10] = Compound was tested for Hepatic peroxisomal proliferation effect in male rats treated for 7 days at dose 50 mg/kg ratio of % liver weight to % body weight; format: functional
[11] = tested on: Rattus norvegicus; assay: Percent change in total cholesterol concentration in serum from hypercholesterolemic rats at dose 35 mg/kg (po); format: functional
[12] = tested on: Rattus norvegicus; assay: Percent change in high density lipoproteins cholesterol concentration in serum from hypercholesterolemic rats at dose 35 mg/kg (po); format: functional; how it was run: as §1
[13] = organism: Rattus norvegicus; assay: Compound was tested in vitro for inhibition of Cholesterol biosynthesis in rat liver slices, % inhibition of [14C]acetate incorporation in neutral lipids at 2 e10-4 concentration; format: functional
How it was run: (§2)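 Liver slices (250 mg) from fed male rats were incubated in Krebs-Ringer bicarbonate, pH 7.4, with 4 mM [2-¹⁴C]acetate under 95% O₂-5% CO₂. Compounds were tested at a final 2 × 10⁻⁴ M, or 5 × 10⁻⁵ M for one compound. ¹⁴C incorporation into cholesterol and into petroleum-ether-soluble nonsaponifiable neutral lipids gave % inhibition; mean of four determinations.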

[14] = organism: Rattus norvegicus; assay: Compound was tested in vitro for inhibition of Cholesterol biosynthesis in rat liver slices, % inhibition of [14C]-acetate incorporation in cholesterol at 2 e10-4 concentration; format: functional; how it was run: as §2
[15] = tested on: Rattus norvegicus; assay: Percent change in total cholesterol concentration in serum from hypercholesterolemic rats at dose 23 mg/kg (po); format: functional; how it was run: as §1
[16] = tested on: Rattus norvegicus; assay: Percent change in high density lipoproteins cholesterol concentration in serum from hypercholesterolemic rats at dose 23 mg/kg (po); format: functional; how it was run: as §1
[17] = tested on: Rattus norvegicus; assay: Percent increase in liver weight in rats when a 50 mg/Kg dose was administered; format: functional
[18] = tested on: Rattus norvegicus; assay: Compound was tested for Enzyme induction effect in male rats treated for 5 days at dose 50 mg/kg aminopyrine N-demethylase activity (per g) of liver; format: functional
How it was run: (§3)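 Male OFA-ICO SD rats were dosed orally for 5 days, with test compounds at 50 mg/kg/day and sodium phenobarbital at 75 mg/kg/day. Liver was homogenized in 1.15% KCl-0.01 M phosphate, pH 7.5. Microsomes were spun from the 9000g supernatant at 105000g and assayed for protein, cytochrome P-450, aniline p-hydroxylation (µmol p-aminophenol/20 min) and aminopyrine N-demethylation (µmol HCHO/5 min). Liver/body weight was also recorded. Mean ± SEM of four rats; Dunnett's test.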

[19] = tested on: Rattus norvegicus; assay: Compound was tested for Enzyme induction effect in male rats treated for 5 days at dose 50 mg/kg aniline p-hydroxylase activity(per g) of liver; format: functional; how it was run: as §3
[20] = tested on: Rattus norvegicus; assay: Compound was tested for Enzyme induction effect in male rats treated for 5 days at dose 50 mg/kg concentration of cytochrome […]( mmol/mg) of protein; format: functional; how it was run: as §3
[21] = tested on: Rattus norvegicus; assay: Compound was tested for Hepatic peroxisomal proliferation effect in male rats treated for 7 days at dose 50 mg/kg carnitine acetyl transferase activity(per mg) of protein; format: functional
How it was run: (§4)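 Male OFA-ICO SD rats received oral doses of 50 mg/kg/day for 1 week. Liver was homogenized in 0.25 M sucrose-0.01 M phosphate-0.1% ethanol, pH 7, then diluted in incubation buffer with 0.1% Triton X-100 and centrifuged. Supernatants were assayed for catalase (K, sec⁻¹), carnitine acetyltransferase (nmol CoASH/min) and cyanide-insensitive palmitoyl-CoA oxidation (nmol NAD⁺ reduced/min). Mean ± SEM of three rats; Dunnett's test.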

[22] = tested on: Rattus norvegicus; assay: Compound was tested for Hepatic peroxisomal proliferation effect in male rats treated for 7 days at dose 50 mg/kg catalase activity (per mg) of protein; format: functional; how it was run: as §4
[23] = tested on: Rattus norvegicus; assay: Compound was tested for Hepatic peroxisomal proliferation effect in male rats treated for 7 days at dose 50 mg/kg palmitoyl-CoA oxidation activity(per mg) of protein; format: functional; how it was run: as §4
[24] = tested on: Rattus norvegicus; assay: Compound was tested for Enzyme induction effect in male rats treated for 5 days at dose 50 mg/kg concentration of microsomal proteins (mg/g) of liver; format: functional, organism-based; design: dose 50 mg/kg; how it was run: as §3
[25] = Compound was tested for Enzyme induction effect in male rats treated for 5 days at dose 50 mg/kg; ratio of % liver weight to % body weight; format: functional; how it was run: as §3
[26] = Percent change in high density lipoprotein cholesterol
[27] = tested on: Rattus norvegicus; assay: Percent change in triglyceride concentration in serum from normocholesterolemic rats at dose 50 mg/kg (po)
[28] = tested on: Rattus norvegicus; assay: Percent change in low density lipoproteins cholesterol concentration in serum from normocholesterolemic rats at dose 50 mg/kg (po)

SMILES | Change [1] | Change [2] | Change [3] | other results
O=C1c2ccccc2OC(c2cccnc2)C1n1ccnc1 (stereo not drawn) | 4% | -4% | 12% | –
CCCC1Oc2ccccc2C(=O)C1n1ccnc1 (stereo not drawn) | 20% | – | – | Change [4]: -4%; Change [5]: 53%
Cc1cc(Br)c2c(c1)C(=O)C(n1ccnc1)CO2 (stereo not drawn) | 7% | – | 21% | Change [4]: -15%
O=C1c2ccc(O)cc2CCC1n1ccnc1 (stereo not drawn) | -3% | 30% | 12% | –
O=C1c2ccsc2CCC1n1ccnc1 (stereo not drawn) | – | 17% | 2% | –
CC(C)(C)c1cc(Br)c2c(c1)C(=O)C(n1ccnc1)CO2 (stereo not drawn) | 15% | -12% | 57% | –
COC1c2cc(Cl)ccc2OCC1n1ccnc1 (racemic) | 15% | 8% | -7% | –
CCC1(c2ccccc2)C(=O)NC(=O)NC1=O [PHENOBARBITAL] | – | – | – | Activity [6]: 4.2; Activity [7]: 1.15; Activity [8]: 1.92; Concentration [9]: 40.6; Ratio [10]: 4.32%
COc1ccc2c(c1)C(=O)C(n1ccnc1)CC2 (stereo not drawn) | 10% | -40% | 52% | –
CC1Oc2cc(O)c(C(C)(C)C)cc2C(=O)C1n1ccnc1 (stereo not drawn) | 9% | -7% | 32% | –
Cc1nccn1C1COc2ccc(Cl)cc2C1=O (stereo not drawn) | 14% | 39% | 23% | –
OC1c2cc(Cl)ccc2OCC1n1ccnc1 (trans isomer) | 20% | – | – | Change ([2]; 50 mg/kg): -14%; Change ([3]; 50 mg/kg): 83%
Clc1ccc2c(c1)C=C(n1ccnc1)CO2 | 2% | -10% | 25% | –
Nc1ccc2c(c1)C(=O)C(n1ccnc1)CC2 (stereo not drawn) | 3% | – | – | Change [11]: -24%; Change [12]: 31%; Inhibition [13]: 0%; Inhibition [14]: 74%
COc1ccc2c(c1)OC(C)C(n1ccnc1)C2=O (stereo not drawn) | 2% | 11% | 5% | –
O=C1c2cc(-c3ccccc3)ccc2CCC1n1ccnc1 (stereo not drawn) | 2% | – | – | Change [15]: 4%; Change [16]: 8%
CC1Cc2ccccc2C(=O)C1n1ccnc1 (stereo not drawn) | 26% | -54% | 102% | –
O=C1c2ccc(-c3ccccc3)cc2OCC1n1ccnc1 (stereo not drawn) | 22% | -48% | 118% | –
CC1Oc2ccccc2C(=O)C1n1ccnc1 (stereo not drawn) | 15% | -67% | 115% | –
COc1ccc2c(c1)C(=O)C(n1ccnc1)CO2 (stereo not drawn) | 20% | -21% | 88% | –
O=C1c2cc(Cl)ccc2OCC1n1ccnc1 (stereo not drawn) | 28% | – | – | Change [17]: 34%; Activity [18]: 2.98; Activity [19]: 0.93; Activity [20]: 2.46; Activity [21]: 2.9; Activity [22]: 42.1; Activity [23]: 4.1; Concentration [24]: 42.5; Concentration [9]: 216; Inhibition [13]: 0%; Inhibition [14]: 0%; Ratio [25]: 4.4%; Ratio [10]: 4.36%; Percent change in HDL cholesterol [26]: 153; Change [27]: -46%; Change [28]: -53%
O=C1c2cc(O)ccc2OCC1n1ccnc1 (stereo not drawn) | 3% | 9% | -4% | –
